The source of these data is ChEMBL document CHEMBL4014335, “Activation of Phenyl 4-(2-Oxo-3-alkylimidazolidin-1-yl)benzenesulfonates Prodrugs by CYP1A1 as New Antimitotics Targeting Breast Cancer Cells” (J Med Chem, 2017).

Calls of active or inactive are those of the source. The rule behind the calls is not given here.

Data set [1] in a line: Selectivity ratio of IC50 for ER/PR/HER2 deficient human MDA-MB-231 cells to IC50 for ER/PR/HER2 expressing human T47D cells. Format: functional. A digest of the protocol: (§1)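 Ratio is IC50 in reference line over IC50 in sensitive line. […] Cells in DMEM with 5% calf serum at 37 °C. At least two experiments, triplicate cultures; assay accepted when relative SD < 10%.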
Data set [2] deals with HT-1080. Kind of data set: Antitumor activity against empty plasmid transfected human HT1080 cells implanted in chicken chorioallantoic membrane assessed as tumor growth inhibition at 1 ug/egg, iv administered on day 11 post implantation measured on day 17. Format: functional. A digest of the protocol:
(§2)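 Chick CAM tumor model using HT-1080 cells (wild-type or stably transfected with CYP1A1 or empty plasmid). Eggs incubated 10 d. On day 11, drug in DMSO (40 mM stock) was diluted in cremophor/EtOH/PBS (6.25/6.25/87.5), DMSO kept below 0.5%, and given iv in 100 µL to 10-12 eggs. Tumors excised on day 17 and wet-weighed. Two independent experiments (20-24 eggs); embryo deaths and toxicity recorded.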

Data set [3] is filed under the species Homo sapiens. Kind of data set: Destabilization of microtubule network in human MCF7 cells at 8 nM after 24 hrs by fluorescence microscopic analysis. Format: cell-based.
Data set [4] is described as follows: Selectivity ratio of IC50 for ER/PR/HER2 deficient human MDA-MB-231 cells to IC50 for ER/PR/HER2 deficient human MDA-MB-468 cells. Format: functional. In outline:
as §1

For data set [5], the system named is HT-1080. Briefly: Antiproliferative activity against human wild type HT1080 cells after 72 hrs by SRB assay. The settings on record: HT-1080, 72 h. The class given is functional, cell-based. In outline:
(§3)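 SRB antiproliferative assay (modified NCI protocol). Cells seeded per well (SK-BR-3, MDA-MB-231, T47D, HT-1080, HT-1080 CYP1A1 and empty-vector: 3.0 x 10^3; MDA-MB-468: 5.0 x 10^3; MCF7: 7.5 x 10^3), preincubated 24 h. DMSO-solubilized drug added at 0.75 to 1.0 x 10^5 nM, then 72 h. Fixed with cold 10% TCA, stained with 0.1% sulforhodamine B, absorbance read at 530-565 nm. At least two experiments, triplicate cultures.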

Data set [6] relates to HT-1080. Briefly: Selectivity ratio of IC50 for HT1080 cells transfected with pCMV6-AC empty plasmid to IC50 for human HT1080 cells transfected with CYP1A1. Format: functional. In outline: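 Ratio is IC50 (HT-1080 empty vector) over IC50 (HT-1080 CYP1A1). Both lines stably transfected (pCMV6-AC plasmids) and kept under G418 selection, seeded at 3.0 x 10^3 cells. IC50s from SRB antiproliferative assay.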

For data set [7], the system named is HT-1080. Briefly: Antitumor activity against CYP1A1 transfected human HT1080 cells implanted in chicken chorioallantoic membrane assessed as tumor growth inhibition at 1 ug/egg, iv administered on day 11 post implantation measured on day 17. Format: functional. A digest of the protocol:
as §2

Data set [8] in a line: Selectivity ratio of IC50 for ER/PR/HER2 deficient human MDA-MB-231 cells to IC50 for human MCF7 cells. The class given is functional. A digest of the protocol:
as §1

In data set [9] the test system is HT-1080. Kind of data set: Antiproliferative activity against human HT1080 cells transfected with CYP1A1 after 72 hrs by SRB assay. The class given is functional, cell-based. The settings on record: HT-1080, 72 h. A digest of the protocol: as §3
Data set [10] can be described thus: Selectivity ratio of IC50 for ER/PR/HER2 deficient human MDA-MB-231 cells to IC50 for ER/PR deficient and HER2 expressing human SKBR3 cells. The class given is functional. In outline: as §1
A further data set concerns MDA-MB-231. Kind of data set: Antiproliferative activity against ER/PR/HER2 deficient human MDA-MB-231 cells after 72 hrs by SRB assay. Format: functional, cell-based. Conditions: MDA-MB-231, 72 h. A digest of the protocol: as §3
Data set [11] concerns HT-1080. Briefly: Antiproliferative activity against human HT1080 cells transfected with pCMV6-AC empty plasmid after 72 hrs by SRB assay. The class given is functional, cell-based. The settings on record: HT-1080, 72 h. In outline:
as §3

In the next data set the test system is T47D. Briefly: Antiproliferative activity against ER/PR/HER2 expressing human T47D cells after 72 hrs by SRB assay. The class given is functional, cell-based. In outline:
as §3

Data set [12] concerns MDA-MB-468. Kind of data set: Antiproliferative activity against ER/PR/HER2 deficient human MDA-MB-468 cells after 72 hrs by SRB assay. The settings on record: MDA-MB-468, 72 h. Format: functional, cell-based. A digest of the protocol:
as §3

In a further data set the test system is SK-BR-3. Kind of data set: Antiproliferative activity against ER/PR deficient and HER2 expressing human SKBR3 cells after 72 hrs by SRB assay. The class given is functional, cell-based. Conditions: SK-BR-3, 72 h. In outline:
as §3

Data set [13] relates to HT-1080. Briefly: Antitumor activity against human HT1080 cells implanted in chicken chorioallantoic membrane assessed as tumor growth inhibition at 1 ug/egg, iv administered on day 11 post implantation measured on day 17. The class given is functional. In outline:
as §2

The target of the next data set is T1, Cytochrome P450 1A1 (Homo sapiens, UniProt P04798).
T1 sequence (P04798 whole entry): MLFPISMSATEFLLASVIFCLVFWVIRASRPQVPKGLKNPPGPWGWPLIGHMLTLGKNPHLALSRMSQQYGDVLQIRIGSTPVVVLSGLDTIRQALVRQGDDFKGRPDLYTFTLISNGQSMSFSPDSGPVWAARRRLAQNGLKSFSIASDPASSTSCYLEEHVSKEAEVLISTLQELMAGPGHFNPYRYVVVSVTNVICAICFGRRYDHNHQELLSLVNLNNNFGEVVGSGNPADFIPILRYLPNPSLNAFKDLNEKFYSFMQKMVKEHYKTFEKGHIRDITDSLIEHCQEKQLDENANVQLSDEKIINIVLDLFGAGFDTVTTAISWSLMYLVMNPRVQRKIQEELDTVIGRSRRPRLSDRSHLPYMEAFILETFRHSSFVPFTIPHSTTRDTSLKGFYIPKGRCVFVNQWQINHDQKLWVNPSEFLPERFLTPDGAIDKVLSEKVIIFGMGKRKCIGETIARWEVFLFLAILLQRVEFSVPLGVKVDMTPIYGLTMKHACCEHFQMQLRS
Briefly: Inhibition of human supersomes CYP1A1-mediated 7-ethoxyresorufin conversion to fluorescent resorufin preincubated with 7-ethoxyresorufin for 5 mins followed by addition of NADPH regenerating system measured for 15 mins by EROD assay. Format: ADME. A digest of the protocol: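 EROD assay with human CYP1A1 supersomes containing reductase, in potassium phosphate buffer. Drug final 32–31 600 nM and 7-ethoxyresorufin 94–3 000 nM, with 0.35% DMSO, preincubated 5 min at 37 °C. Reaction started with NADPH-regenerating system and 0.15 pmol CYP1A1 in 150 µL. Initial velocity taken from 1–5 min; Vmax and Km from Lineweaver-Burk plot.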

The species entered for data set [14] is Homo sapiens. Kind of data set: Destabilization of microtubule network in human MDA-MB-231 cells at 8 nM after 24 hrs by fluorescence microscopic analysis. Format: cell-based.
A further data set concerns MCF7. Kind of data set: Antiproliferative activity against human MCF7 cells after 72 hrs by SRB assay. The class given is functional, cell-based. The settings on record: MCF7, 72 h. A digest of the protocol: as §3
In the next data set the test system is CYP1A1 mRNA. Kind of data set: Upregulation of CYP1A1 mRNA expression in human MCF7 cells at 10 nM after 18 hrs by quantitative PCR analysis relative to control. The settings on record: read-out: FC. The class given is ADME, cell-based. A digest of the protocol: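 MCF7 cells exposed to 10 nM drug for 18 and 24 h. RNA extracted with TriReagent, reverse-transcribed with M-MuLV, random hexamers and oligo(dT). 4 ng cDNA run in quadruplicate with SYBR Green, 40 cycles at 95 °C/60 °C. Relative expression by the 2^-ΔΔCt method, normalized to ACTB and B2M.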

Data set [15] deals with MDA-MB-468. Briefly: Cell cycle arrest in human MDA-MB-468 cells assessed as accumulation at subG1 phase at 50 nM after 24 hrs by DAPI-staining based FACS analysis (reference value: 0.2%). The class given is functional.

For the molecule `COc1cc(OS(=O)(=O)c2ccc(N3CCNC3=O)cc2)cc(OC)c1OC`, the “Ratio IC50” value stood at 1 in data set [1]; 1.4 in data set [4]; 1.9 in the data set on HT-1080 [6]; 2.1 in [8]; 2.1 in data set [10]. The TGI in the data set on HT-1080 [2] is 21%; in the data set with HT-1080 [7], 32%; in the data set on HT-1080 [13], 51%. In addition, in the data set listed under Homo sapiens [3], the outcome was Active. Also, the IC50 in the data set on HT-1080 [5] was 3.6 nM; in the data set on HT-1080 [9], 1.7 nM; with MDA-MB-231, 6.4 nM; in the data set on HT-1080 [11], 3.3 nM; in the data set with T47D, 6.2 nM; in the data set on MDA-MB-468 [12] it was 4.6 nM. In addition, the IC50 in the data set with SK-BR-3 and in the data set on MCF7 was 3.1 nM throughout. Further, the Ki result on Cytochrome P450 1A1 was “Not Active”. The result in the data set filed under Homo sapiens [14] was inactive.
Consider `CCCCN1CCN(c2ccc(S(=O)(=O)Oc3cc(OC)c(OC)c(OC)c3)cc2)C1=O`, for which the “Ratio IC50” value in [1] was 300; in data set [4] it was 590; in the data set on HT-1080 [6], 3600; in data set [8] it was 1100; in [10] it was 3000. The TGI result in the data set on HT-1080 [2] is “inactive”. Further, the fold induction at 18 h, 0.01 µM in the data set on CYP1A1 mRNA worked out at 2. The IC50 in the data set on HT-1080 [5] came to 5500 nM; in the data set on HT-1080 [9] it was 13 nM; with MDA-MB-231 it was 6000 nM; in the data set with HT-1080 [11], 47000 nM; in the data set with T47D, 20 nM; in the data set on MDA-MB-468 [12], 10 nM. The values for the IC50 with SK-BR-3 and in the data set on MCF7 were 2 nM and 5.5 nM, respectively. Also, the figures for the TGI with HT-1080 [7] and with HT-1080 [13] were 49% and 15%, respectively. In addition, the Ki on Cytochrome P450 1A1 (read-out: Ki) was 540 nM. Besides, the Activity in the data set on MDA-MB-468 [15] stood at 1.3%.
